The source made the active and inactive calls. No cut-off for these calls is given here.
Legend:
[1] = Cytotoxicity against mouse BV2 cells assessed as cell viability at 1 uM incubated for 6 hrs by CCK-8 assay relative to control; type: cell-based, BV-2; settings: read-out: Activity
Method in brief: (§1)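 BV-2 cells exposed to compound for 6 h, then viability measured; percent survival reported.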

[2] = Cytotoxicity against mouse BV2 cells assessed as cell viability at 10 uM incubated for 6 hrs by CCK-8 assay relative to control; type: cell-based, BV-2; settings: read-out: Activity; method in brief: as §1
BV-2 [3] = assay: Antiinflammatory activity in mouse BV2 cells assessed as reduction in LPS-induced IL-1beta expression at 3 to 10 uM incubated for 6 hrs followed by LPS stimulation for 12 hrs by RT-qPCR analysis; type: functional, cell-based
Method in brief: (§2)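 BV-2 cells pretreated with compound 6 h, then stimulated with 1 μg/mL LPS for 12 h; protein and mRNA levels quantified relative to LPS-stimulated control; mean ± SD (n = 3); paired t test.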

[4] = target: T1, Nuclear factor erythroid 2-related factor 2 (Mus musculus) (UniProt Q60795); assay: Activation of Nrf2 in mouse BV-2 cells assessed as increase in nuclear Nrf2 level by Western blot analysis; type: cell-based
T1 sequence (whole entry): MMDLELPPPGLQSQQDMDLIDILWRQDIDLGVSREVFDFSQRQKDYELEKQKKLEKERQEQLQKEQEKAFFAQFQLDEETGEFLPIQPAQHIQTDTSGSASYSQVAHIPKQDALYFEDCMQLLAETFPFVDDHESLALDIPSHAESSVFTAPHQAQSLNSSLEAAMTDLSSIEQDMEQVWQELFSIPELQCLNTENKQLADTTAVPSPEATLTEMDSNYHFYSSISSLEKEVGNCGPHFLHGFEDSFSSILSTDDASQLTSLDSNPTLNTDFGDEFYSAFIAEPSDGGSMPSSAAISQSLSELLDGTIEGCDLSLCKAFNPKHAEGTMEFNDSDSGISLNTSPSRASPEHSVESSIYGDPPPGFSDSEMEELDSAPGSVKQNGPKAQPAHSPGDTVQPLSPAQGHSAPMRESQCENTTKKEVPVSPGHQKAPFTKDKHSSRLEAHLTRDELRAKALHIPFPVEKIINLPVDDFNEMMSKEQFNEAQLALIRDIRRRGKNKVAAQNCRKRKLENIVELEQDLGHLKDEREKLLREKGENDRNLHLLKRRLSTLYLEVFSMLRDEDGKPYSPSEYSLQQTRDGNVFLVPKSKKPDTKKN
Method in brief: (§3)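 BV-2 microglia treated 0.3–10 μM; Nrf2 measured by Western blot in nuclear extracts and whole-cell lysates; at least duplicate cultures, averaged, expressed as fold of untreated control ± SEM; paired t test.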

[5] = target: T1, Nuclear factor erythroid 2-related factor 2 (Mus musculus); assay: Activation of Nrf2 in mouse BV-2 cells assessed as increase in nuclear Nrf2 level at 10 uM by Western blot analysis relative to control; type: cell-based; method in brief: as §3
Mus musculus [6] = assay: Anti-parkinson's activity in MPTP-induced C57Bl/6 mouse model of Parkinson's disease assessed as restoration of descent time at 20 mg/kg, po administered for 3 consecutive days prior and subsequent to MPTP administration (four injections of MPTP, 2 h intervals, 20 mg/kg, i.p. injection by vertical grid test; type: functional, organism-based
Method in brief: (§4)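 Mice dosed 20 mg/kg p.o. (or vehicle) for 3 consecutive days before and after MPTP (four i.p. injections, 20 mg/kg, 2 h apart); vertical grid test (turning, descent, total time) and coat-hanger scoring; n = 10–12 per group; mean ± SEM; one-way ANOVA with Tukey's test.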

BV-2 [7] = assay: Antiinflammatory activity in mouse BV2 cells assessed as reduction in LPS-induced iNOS expression at 3 to 10 uM incubated for 6 hrs followed by LPS stimulation for 12 hrs by RT-qPCR analysis; type: functional, cell-based; method in brief: as §2
Mus musculus [8] = assay: Protection against MPTP-induced DAergic neurotoxicity in C57B/6 mouse model of Parkinson's disease assessed as restoration of TH-positive neurons cell density in SN at 20 mg/kg, po observed after 7 days by microscopic analysis; type: functional, organism-based
Method in brief: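 MPTP mouse model with 20 mg/kg oral dosing; striatal and substantia nigra sections collected 7 days later and stained for tyrosine hydroxylase; striatal TH density and nigral TH-positive neuron counts; mean ± SEM; one-way ANOVA with Tukey's test.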

BV-2 [9] = assay: Antiinflammatory activity in mouse BV2 cells assessed as reduction in LPS-induced COX2 level at 1 to 10 uM incubated for 6 hrs followed by LPS stimulation for 12 hrs by Western blot analysis; type: functional, cell-based; method in brief: as §2
BV-2 [10] = assay: Antiinflammatory activity in mouse BV2 cells assessed as reduction in LPS-induced NO production at 1 to 10 uM incubated for 24 hrs by ELISA; type: functional, cell-based
Method in brief: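 BV-2 cells given compound together with 1 μg/mL LPS for 24 h; mediator levels expressed relative to LPS-stimulated control ± SEM; at least duplicate cultures; paired t test.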

[11] = target: T1, Nuclear factor erythroid 2-related factor 2 (Mus musculus); assay: Activation of Nrf2 in mouse BV-2 cells assessed as upregulation of HO-1 mRNA expression at 1 to 10 uM incubated for 3 hrs by RT-qPCR analysis relative to control; type: cell-based
Method in brief: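 BV-2 cells exposed to a range of concentrations for 3 h; HO-1, GCLM and GCLC mRNA quantified by RT-qPCR, normalized to β-actin; at least duplicate cultures, fold of untreated control ± SEM; paired t test.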

[12] = target: T2, Nuclear factor erythroid 2-related factor 2 (Homo sapiens, UniProt Q16236); assay: Activation of ED-tagged Nrf2 in human U2OS cells co-expressing Keap1 assessed as induction of NRF2 translocation to nucleus after 6 hrs by beta-galactosidase based chemiluminescent assay; type: cell-based
T2 sequence (Q16236 whole entry): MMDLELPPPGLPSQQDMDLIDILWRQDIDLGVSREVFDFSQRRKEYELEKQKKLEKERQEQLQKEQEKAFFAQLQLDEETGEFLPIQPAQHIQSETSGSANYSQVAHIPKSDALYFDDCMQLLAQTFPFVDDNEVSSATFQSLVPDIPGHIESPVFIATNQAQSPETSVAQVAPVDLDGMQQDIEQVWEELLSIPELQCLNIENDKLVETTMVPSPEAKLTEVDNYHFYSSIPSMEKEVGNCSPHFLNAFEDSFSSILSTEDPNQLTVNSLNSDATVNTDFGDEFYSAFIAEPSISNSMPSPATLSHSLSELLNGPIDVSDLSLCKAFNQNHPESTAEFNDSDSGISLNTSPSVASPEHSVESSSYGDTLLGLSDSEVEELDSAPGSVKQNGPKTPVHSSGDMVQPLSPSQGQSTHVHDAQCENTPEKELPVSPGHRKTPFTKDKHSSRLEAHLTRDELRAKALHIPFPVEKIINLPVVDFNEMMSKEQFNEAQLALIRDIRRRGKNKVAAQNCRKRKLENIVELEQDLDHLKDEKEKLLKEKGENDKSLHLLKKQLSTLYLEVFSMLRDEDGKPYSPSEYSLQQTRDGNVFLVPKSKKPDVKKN

[13] = target: T3, Nuclear factor erythroid 2-related factor 2 (Homo sapiens) (UniProt Q16236); assay: Activation of Nrf2 in human SH-SY5Y cells assessed as increase in GCLM level incubated for 6 to 24 hrs by Western blot analysis; type: cell-based
T3 sequence (whole entry): T2 sequence (Q16236 whole entry)
Method in brief: (§5)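 SH-SY5Y neuroblastoma cells treated for 6 or 24 h, then harvested; NQO1, GCLM, GCLC protein by Western blot with β-actin loading control; at least duplicate cultures, averaged, fold of untreated control ± SEM; paired t test.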

Mus musculus [14] = assay: Protection against MPTP-induced DAergic neurotoxicity in C57BL/6 mouse model of Parkinson's disease assessed as reduction in SNpc microglial activation by measuring Iba1 fluorescent intensity at 20 mg/kg/day, administered for 7 consecutive days by TH/Iba1 double immunostaining-based assay; type: functional, organism-based; settings: in the assay text read “administered for 3 consecutive days” for “administered for 7 consecutive days”
Method in brief: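 Double immunofluorescence for TH and Iba-1 on coronal substantia nigra sections 10 days after i.p. MPTP; relative Iba-1 intensity compared, n = 9 per group; mean ± SEM; one-way ANOVA with Tukey's test.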

[15] = target: T3, Nuclear factor erythroid 2-related factor 2 (Homo sapiens); assay: Activation of Nrf2 in human SH-SY5Y cells assessed as increase in GCLC level at 0.3 to 3 uM incubated for 6 to 24 hrs by Western blot analysis relative to control; type: cell-based; method in brief: as §5
[16] = target: T1, Nuclear factor erythroid 2-related factor 2 (Mus musculus); assay: Activation of Nrf2 in mouse BV-2 cells assessed as increase in nuclear Nrf2 level at 0.3 uM by Western blot analysis relative to control; type: cell-based; method in brief: as §3
Mus musculus [17] = assay: Anti-parkinson's activity in MPTP-induced C57Bl/6 mouse model of Parkinson's disease assessed as abnormal movement at 20 mg/kg, po administered for 3 consecutive days prior and subsequent to MPTP administration (four injections of MPTP, 2 h intervals, 20 mg/kg, i.p. injection by coat hanger test; type: functional, organism-based; method in brief: as §4

Activity [4]: Dose-dependent effect | fold change (FC) [5]: 17.6 | fold change (FC) [11]: 10.7 | EC50 [12]: 76 nM | Activity [13]: Dose-dependent effect | fold change (FC) [15]: 1.5 | fold change (FC) [16]: 4
SMILES: COc1ccccc1OS(=O)(=O)/C=C/c1ccccc1Cl
viability at 6 h, 1 µM [1]: 98% | viability at 6 h, 10 µM [2]: 95.9% | Activity (BV-2 [3]): Active | Activity (Mus musculus [6]): Active | Activity (BV-2 [7]): Active | Activity (Mus musculus [8]): Active | Activity (BV-2 [9]): Active | Activity (BV-2 [10]): Active | Activity (Mus musculus [14]): Active | Activity (Mus musculus [17]): Active

— ChEMBL document CHEMBL4304782, “Antioxidant, Anti-inflammatory, and Neuroprotective Effects of Novel Vinyl Sulfonate Compounds as Nrf2 Activator” (ACS Med Chem Lett, 2019)
